≈ marks a conversion by molar mass, not a printed value. One block for each molecule: values may come before it.
Assays:
[1] = AUC (0 to 24 hrs) in nu/nu BALB/c mouse at 100 mg/kg, po; format: ADME, organism-based; parameters: time < 24 hr, dose 100 mg/kg, route oral; details: plasma
[2] = Cmax in nu/nu BALB/c mouse at 100 mg/kg, po; format: ADME, organism-based; parameters: dose 100 mg/kg, route oral; details: in vivo
[3] = Solubility of the compound in lapanese pharmacopoeia second fluid at pH 6.8; format: physicochemical; details: Japanese Pharmacopoeia second fluid
Outline: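 Solubility was measured in Japanese Pharmacopoeia second fluid, pH 6.8. After incubation, precipitate was removed by filter-plate filtration and dissolved compound in the filtrate was quantified by HPLC.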

[4] = system: Mus musculus; assay: Gli1 mRNA expression level in human PAN-04 cells xenografted mouse tumor at 25 mg/kg, po after 24 hrs of first dose relative to control; details: PAN-04, po
[5] = biological target: Sonic hedgehog protein (Mus musculus, UniProt Q62226); assay: Inhibition of recombinant mouse Shh-N expressed in mouse NIH3T3/Gli-luc cells assessed as inhibition of Gli1 expression after 48 hrs by luciferase reporter gene assay; format: cell-based
Chain of Sonic hedgehog protein (Q62226 25-198 limits assumed): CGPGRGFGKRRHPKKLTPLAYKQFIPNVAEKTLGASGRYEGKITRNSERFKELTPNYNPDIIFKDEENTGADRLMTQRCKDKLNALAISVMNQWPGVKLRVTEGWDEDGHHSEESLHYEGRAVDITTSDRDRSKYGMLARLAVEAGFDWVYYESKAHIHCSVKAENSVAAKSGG
Outline: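 NIH3T3/Gli-luc cells were kept in DMEM with 10% FBS and 500 µg/mL G418, then seeded overnight on collagen-coated plates at 7.5×10³ cells/well (37 °C, 5% CO2). Final well conditions were 5.8% FBS, 1 µg/mL Shh-N and 0.03–1000 nM compound (n = 4 wells), incubated 48 h. Controls used 0.1% DMSO ± Shh-N. Read-out was Bright-Glo luciferase, and IC50 is the mean of four measurements.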

[6] = Oral bioavailability in dog at 10 mg/kg; format: ADME, organism-based, Canis lupus familiaris; details: in vivo
Outline: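 Fed dogs (n = 4) given 1 mg/kg iv and 10 mg/kg po. Plasma was deproteinized with methanol containing internal standard, centrifuged, and diluted in 0.01 mol/L ammonium formate/[MeCN/formic acid 100:0.2] (7:3). F was calculated per animal from AUC_0–24h after oral versus intravenous dosing in the same dog.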

[7] = Oral bioavailability in rat at 10 mg/kg; format: ADME, organism-based; details: in vivo
Outline: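 Rats (n = 3, listed as non-fasted) given 1 mg/kg iv and 10 mg/kg po. Plasma was deproteinized with methanol containing internal standard, centrifuged, and diluted in 0.01 mol/L ammonium formate/[MeCN/formic acid 100:0.2] (7:3). F was calculated from mean AUC_0–24h values after oral and intravenous dosing.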

[8] = AUC (0 to 24 hrs) in dog at 10 mg/kg, po; format: ADME, organism-based, Canis lupus familiaris; parameters: time < 24 hr, dose 10 mg/kg, route oral; details: plasma
Outline: (§1)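 Fed dogs were dosed at 1 mg/kg iv and 10 mg/kg po. Plasma was collected over 0–24 h, deproteinized with methanol containing an internal standard, centrifuged, and diluted with 0.01 mol/L ammonium formate/(MeCN/formic acid 100:0.2) (7:3) for compound quantitation. AUC_0–24h is reported as mean ± SD of four animals.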

[9] = AUC (0 to 24 hrs) in rat at 10 mg/kg, po; format: ADME, organism-based; parameters: time < 24 hr, dose 10 mg/kg, route oral; details: plasma
Outline: (§2)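 Rats were given 1 mg/kg iv or 10 mg/kg po and were non-fasted. Plasma was sampled over 0–24 h, deproteinized with methanol plus an internal standard, centrifuged, diluted in 0.01 mol/L ammonium formate/(MeCN/formic acid 100:0.2) (7:3), and centrifuged again. AUC_0–24h is reported as mean ± SD of three animals.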

[10] = AUC (0 to 24 hrs) in rat at 1 mg/kg, iv; format: ADME, organism-based; parameters: time < 24 hr, dose 1 mg/kg, route intravenous; details: plasma; outline: as §2
[11] = AUC (0 to 24 hrs) in dog at 1 mg/kg, iv; format: ADME, organism-based, Canis lupus familiaris; parameters: time < 24 hr, dose 1 mg/kg, route intravenous; details: plasma; outline: as §1
[12] = Clearance in dog at 1 mg/kg, iv and 10 mg/kg, po; format: ADME, organism-based, Canis lupus familiaris; details: in vivo
Outline: (§3)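 Single doses were given to rats and dogs: 1 mg/kg iv and 10 mg/kg po. Plasma was deproteinized with methanol containing internal standard, then diluted with 0.01 mol/L ammonium formate/(MeCN/formic acid) 7:3. Rat values are the mean ± SD of three non-fasted animals. Dog values come from four fed animals, with F calculated per animal from AUC0–24h.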

[13] = Volume of distribution at steady state in dog at 1 mg/kg, iv and 10 mg/kg, po; format: ADME, organism-based, Canis lupus familiaris; details: in vivo, read-out: Vdss; outline: as §3
[14] = Clearance in rat at 1 mg/kg, iv and 10 mg/kg, po; format: ADME, organism-based; details: in vivo; outline: as §3
[15] = Volume of distribution at steady state in rat at 1 mg/kg, iv and 10 mg/kg, po; format: ADME, organism-based; details: in vivo, read-out: Vdss; outline: as §3
[16] = system: Mus musculus; assay: Antitumor activity in Ptc1+/- p53-/- medulloblastoma allograft model of mouse assessed as tumor growth inhibition at 25 mg/kg, po qd for 14 days relative to control; format: functional
Outline: (§4)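 Medulloblastoma tumours were serially passaged subcutaneously in nude mice (CAnN.Cg-Foxn1nu). Treatment started at 150–250 mm³ tumour volume: oral dosing as a 0.5% methylcellulose suspension for 14 days, once daily per the figure legend. Tumours were measured by caliper, with V = (a×b²)/2. T/C% = mean treated (Vend−Vstart) / control (Vend−Vstart) × 100, with n = 5 and a 1-tailed Shirley-Williams test against vehicle.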

[17] = system: Mus musculus; assay: Antitumor activity in Ptc1+/- p53-/- medulloblastoma allograft model of mouse assessed as tumor growth inhibition at 1 mg/kg, po qd for 14 days relative to control; format: functional; outline: as §4

SMILES: CCc1c(C(=O)NC2CCN(C(=O)CO)CC2)n(C)c2cc(CC)n(CC(=O)c3ccccc3)c(=O)c12
- IC50 [5]: 95 nM

SMILES: CCc1cc2c(c(OCCF)c(C(=O)NC3CCN(C(=O)CO)CC3)n2C)c(=O)n1CC(=O)c1ccccc1
- solubility [3]: 69 µg/mL (≈ 128 µM)
- IC50 [5]: 4.9 nM

SMILES: CCc1cc2c(c(OCC(F)F)c(C(=O)NC3CCN(C(=O)CO)CC3)n2C)c(=O)n1CC(=O)c1ccccc1
- solubility [3]: 84 µg/mL (≈ 150 µM)
- IC50 [5]: 4.4 nM

SMILES: CCc1cc2c(c(OCC(F)(F)F)c(C(=O)NC3CCN(C(=O)CO)CC3)n2C)c(=O)n1CC(=O)c1ccccc1 [TAK-441]
- bioavailability [6]: 90.3%
- bioavailability [7]: 31.7%
- AUC(0-t) at 24 h [8]: 45400 ng·h/mL
- AUC(0-t) at 24 h [9]: 8030 ng·h/mL
- AUC(0-t) at 24 h [10]: 2530 ng·h/mL
- AUC(0-t) at 24 h [11]: 5100 ng·h/mL
- clearance [12]: 2.69 mL/min/kg
- Vd [13]: 2.18 L/kg
- clearance [14]: 6.63 mL/min/kg
- Vd [15]: 0.682 L/kg
- T/C [16]: 3%
- T/C [17]: 46%
- AUC(0-t) at 24 h [1]: 206000 ng·h/mL
- Cmax [2]: 21500 ng/mL
- solubility [3]: 81 µg/mL (≈ 140 µM)
- IC50 [5]: 4.4 nM

Continued, in another order:

- AUC(0-t) at 24 h [1]: 32300 ng·h/mL
- Cmax [2]: 3630 ng/mL
- solubility [3]: 8.4 µg/mL (≈ 15.8 µM)
SMILES: COc1c(C(=O)NC2CCN(C(=O)CO)CC2)n(C)c2c1c(=O)n(CC(=O)c1ccccc1)c1ccccc21
- level, % of control at 25 mg/kg [4]: 5%

- solubility [3]: 77 µg/mL (≈ 156 µM)
- IC50 [5]: 14 nM
SMILES: COc1c(C(=O)NC2CCN(C(=O)CO)CC2)n(C)c2cc(C)n(CC(=O)c3ccccc3)c(=O)c12

- solubility [3]: 63 µg/mL (≈ 124 µM)
- IC50 [5]: 5.7 nM
SMILES: CCc1cc2c(c(OC)c(C(=O)NC3CCN(C(=O)CO)CC3)n2C)c(=O)n1CC(=O)c1ccccc1

- solubility [3]: 58 µg/mL (≈ 111 µM)
- IC50 [5]: 6.9 nM
SMILES: CCOc1c(C(=O)NC2CCN(C(=O)CO)CC2)n(C)c2cc(CC)n(CC(=O)c3ccccc3)c(=O)c12

- solubility [3]: 80 µg/mL (≈ 150 µM)
- IC50 [5]: 96 nM
SMILES: COc1c(C(=O)NC2CCN(C(=O)CO)CC2)n(C)c2c3c(n(CC(=O)c4ccccc4)c(=O)c12)CCCC3
